High-throughput results as filed in PubChem.
KCNQ1 block – human KCNQ1 channel inhibition. CHO-K1 KCNQ1, FluxOR thallium flux fluorescence; active compounds read high. B-score at 10 µM. 310,000 tested, 1.3% active. AID 2642;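 active = compounds whose thallium flux B-score, printed positive for inhibition, exceeds three library SD while starting fluorescence stays within three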;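 also: channel opened by potassium depolarization with thallium stimulus after 20 min compound exposure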
KCNK9 block – human KCNK9 channel inhibition; B-score at 10 µM; HEK293 KCNK9, FluxOR thallium flux fluorescence; active compounds read low; 310,000 tested, 1.2% active; Q9NPC2;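 active = ratio B-score over 3 SD below the library mean, with starting fluorescence within 5 SD of its mean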;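 also: negative B-score means less thallium flux so channel inhibition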
hERG rescue – hERG (human) protection from proarrhythmic block; Q12809; activation (rescue from dofetilide block), less the hit threshold, % at 10 µM; AID 1511; CHO-hERG, FluxOR thallium flux, dofetilide IC70 present; 310,000 tested, 0.51% active;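 active = activation above the mean of controls blocked by dofetilide plus 5 SD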;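 also: thallium influx through hERG after potassium depolarization seen as dye fluorescence rise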
KCNQ1 act – potentiators or activators of human KCNQ1 potassium channel; P51787; 310,000 tested, 0.35% active; B-score at 10 µM; CHO-K1 KCNQ1, thallium flux FluxOR fluorescence; active compounds read high;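 active = fluorescence ratio B-score, a plate-corrected score, at least three library SD, with initial intensity B-score within 5 SD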
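Test system: CHO-K1 cells stably expressing KCNQ1 / Medium: assay buffer / Also added: depolarizing K+/Tl+ stimulus, K2SO4 and Tl2SO4 each 12.5 mM in 5x stock / Incubation: 90 min dye loading and 20 min compound exposure, both at room temperature / Signal: thallium influx via FluxOR fluorescence, kinetic imaging / Evaluation: B score of baseline-normalized fluorescence ratio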
KCNK3 block – human KCNK3 channel inhibition, primary screen; CHO-KCNK3 thallium flux, FluxOR fluorescence; active compounds read low; B-score at 10 µM; 340,000 tested, 0.84% active; AID 602410;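 active = B-score under library mean minus 4 SD, starting fluorescence ratio at most library mean plus 5 SD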;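 also: more negative B-score means stronger inhibition of thallium flux through KCNK3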
Target sequence (O14649 whole entry, looked up): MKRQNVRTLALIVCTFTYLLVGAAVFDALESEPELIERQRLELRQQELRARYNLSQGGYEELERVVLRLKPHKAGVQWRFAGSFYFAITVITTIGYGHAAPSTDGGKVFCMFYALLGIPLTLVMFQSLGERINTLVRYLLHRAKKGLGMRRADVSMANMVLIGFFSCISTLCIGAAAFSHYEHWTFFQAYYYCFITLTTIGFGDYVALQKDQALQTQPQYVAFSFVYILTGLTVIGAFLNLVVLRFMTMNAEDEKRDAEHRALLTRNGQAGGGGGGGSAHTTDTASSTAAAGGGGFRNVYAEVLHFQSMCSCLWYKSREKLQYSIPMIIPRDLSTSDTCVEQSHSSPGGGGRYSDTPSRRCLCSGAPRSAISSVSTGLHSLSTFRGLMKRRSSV
Each line names hits and unclear results; the compound was inactive in the other large screens. This is a sample that favours compounds with a hit; in the whole collection about 3.1% have one here.

Cc1ccc(CNC(=O)c2ccc(Cn3nc(C)c(Cl)c3C)o2)cc1	KCNK9 block -6.96
CCCNC(=O)N(C)c1nncnc1C(=O)NC	hERG rescue 11.2
COc1ccc(NC(=O)c2ccco2)c(OC)c1	none
CCOc1ccc2[nH]c(C)c(CN3CCCCC3)c(=O)c2c1	none
Cc1cnc(NC(=O)Nc2ccc(OCc3ccccc3)cc2)c(Br)c1	none
Cc1ccc(C(=O)N/C(=C\c2ccc(-c3ccc(Br)cc3)o2)C(=O)NCCCN(C)C)cc1	KCNQ1 block 8
O=C(NCc1cn(-c2ccccc2)nc1-c1ccccc1)c1cc([N+](=O)[O-])cc([N+](=O)[O-])c1	none
CCN(C[C@H]1N[C@@](CC)(C(=O)OC)[C@H]2C(=O)N(Cc3ccccc3)C(=O)[C@@H]12)C(=O)c1ccccc1	none (no result: KCNQ1 block, KCNK9 block, hERG rescue, KCNQ1 act)
CCCCCCc1cc2cc(S(=O)(=O)c3ccc(C)cc3)c(=O)oc2cc1O	none
CCN1CCCC1CNC(=O)c1ccc2c(c1)NC(=O)/C(=C\c1ccc(C)cc1)S2 (centres undefined)	KCNQ1 block 11
Cc1nc2ccccc2c(=O)n1CCCN1CCOCC1	hERG rescue 5.8
CC(Sc1nnc(C2CC2)n1C1CC1)C(=O)Nc1ccccc1C#N (centres undefined)	none (no result: KCNQ1 block, KCNK9 block, hERG rescue, KCNQ1 act)
CC(=O)Nc1ccc(S(=O)(=O)NCCC(=O)Nc2cc(C)ccn2)cc1	none
O=C(Nc1ccccc1C(=O)O)c1ccc2c(c1)C(=O)N(c1cccc([N+](=O)[O-])c1)C2=O	hERG rescue 7.0
CC(C)(C)NS(=O)(=O)c1ccc(NC(=O)C2CC(=O)N(CCc3ccc(F)cc3)C2)cc1 (centres undefined)	none
O=C(OCCN1CCOCC1)c1ccc2c(c1)OCCO2	none
Cc1ccc(-c2nc(=S)c3c(n2Cc2ccco2)CC(C)(C)OC3)cc1	KCNQ1 act 12
COc1ccc(CN(C)C(=O)c2cccc(Oc3ccccc3)c2)c(OC)c1OC	none
Oc1oc(-c2cccc3ccccc23)nc1/C=N/c1nccs1	hERG rescue 19, KCNQ1 act 12
CCCC(C(=O)Nc1cccc(S(=O)(=O)N2CCCC2)c1)c1ccccc1 (centres undefined)	KCNK9 block -7.38
CCSc1ccccc1C(=O)NCCCn1ccnc1	hERG rescue 4.8
Cc1ccc2[nH]c(=O)c(CN(CCCN(C)C)C(=S)NCCc3ccccc3)cc2c1	KCNQ1 act 10
CC[C@]12C(=O)N(C)C[C@H]([C@@H]3C(=O)N(C)C(=O)[C@@H]31)N2C(=O)c1ccc(Br)cc1	none (no result: KCNQ1 block, KCNK9 block, hERG rescue, KCNQ1 act)
Cc1ccccc1C(=O)Nc1nc(-c2cccnc2)cs1	none
Cc1c(Cl)cccc1NC(=S)Nc1ccc(S(=O)(=O)Nc2ncccn2)cc1	none (no result: KCNQ1 block, KCNK9 block, hERG rescue, KCNQ1 act)
Clc1ccc(CSc2cc3c(nn2)-c2ccccc2CC3)cc1	KCNQ1 block 6
O=CN1c2ccccc2CSc2ccccc21	none
Cc1c(/C=N/Nc2nc3ccccc3[nH]2)c2ccccc2n1C	KCNQ1 block 7
CC1(C)C(Cl)C(=O)C(C(=O)c2ccccc2)C(=O)C1Cl (centres undefined)	none
Cc1cccc(Cn2c(O)c(N=NC(=S)Nc3ccccc3F)c3ccccc32)c1	hERG rescue 27, KCNQ1 act 8
COc1ccccc1CNC(=O)c1cc(-c2ccccc2)n(Cc2cc(C)no2)n1	none (no result: KCNQ1 block, KCNK9 block, hERG rescue, KCNQ1 act)
O=C(/C=C/c1cc(Br)ccc1O)c1ccco1	KCNK3 block -9.81
COC(C(=O)Nc1ccnn1C1CCN(Cc2ccccn2)CC1)c1ccccc1 (centres undefined)	none
CCCOc1ccc(/C(O)=C2/C(=O)C(=O)N(CCCn3ccnc3)C2c2ccco2)cc1 (centres undefined)	hERG rescue 6.8
O=C(Nc1ccccc1)N1CCN(c2cccc(C(F)(F)F)c2)CC1	KCNK9 block -7.4
Cc1cc(C)nc(NC(=O)c2cc(-c3ccc(C)s3)nc3ccccc23)c1	KCNQ1 block 6
CCOC(=O)c1cc(S(=O)(=O)NCC2CCN(Cc3cccc(C)c3)CC2)cn1C	none
CCC(C(=O)NCCCc1ccccc1)n1nc(C)c2c(C)n(-c3ccccc3)nc2c1=O (centres undefined)	none
O=C(NC1CC2CCC(C1)N2C(=O)NCc1ccccc1)C1CC1 (centres undefined)	hERG rescue 13.2
COc1cccc(/C=C/C(=O)OCC(=O)Nc2ccc(Cl)cn2)c1	hERG rescue 5.8
S=C(Nc1cccc(Cl)c1)Nc1ccccc1Oc1ccccc1	KCNQ1 block 8
